Measurements: ChEMBL document CHEMBL2311271 (Eur J Med Chem, 2013)

What was measured:
[1] = tested on: Lewis lung carcinoma cell line; assay: Antitumor activity against mouse LLC cells xenografted in mouse assessed as tumor inhibition at 7.5 mg/kg, ip qd for 7 days measured every 3 days for 21 days; type: functional; conditions: route intraperitoneal
Method in brief: (§1)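 Tumour cells passaged in mice for 7 days, then harvested. Viable cells (2 × 10⁶/mouse) injected s.c. into the armpit. Starting 24 h later, compound given i.p. once daily for 7 days, 10 female mice per group. Mice killed on day 21 after inoculation and tumours excised and weighed. Inhibition = (C − T)/C × 100, using mean tumour weights of treated (T) and negative control (C) groups.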

[2] = tested on: Mus musculus; assay: Neurotoxicity in ip dosed C57BL/6 mouse assessed as tremble, twitch, jumping and supination response; type: toxicity, organism-based; conditions: in vivo
Method in brief: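 C57BL/6 mice (9–12 weeks, 18–22 g), fasted overnight with water, dosed i.p. with 1.0–500 mg/kg in 0.5% CMC-Na; 10 per group (5 male, 5 female). Watched continuously 2 h for tremor, twitch, jumping, supination and other behavior, then intermittently to 24 h and occasionally to 14 days; killed day 14, with heart, liver and kidneys inspected.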

[3] = Antitumor activity against mouse Sarcoma 180 cells xenografted in mouse assessed as tumor inhibition at 7.5 mg/kg, ip qd for 7 days measured every 3 days for 21 days; type: functional; conditions: Sarcoma-180, ip, route intraperitoneal; method in brief: as §1
[4] = tested on: 769-P; assay: Cytotoxicity against human 769-P cells by MTT assay; type: functional, cell-based
Method in brief: (§2)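 Cells grown in RPMI-1640 with 10% fetal calf serum plus penicillin and streptomycin, 37 °C, 5% CO₂. Compounds in DMSO, final ≤2% (v/v), tested in 96-well cultures with MTT staining. IC₅₀ = concentration cutting optical density 50% versus untreated cells; three replicate wells per point; mean of three independent determinations.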

[5] = Cytotoxicity against human Blu-87 cells by MTT assay; type: functional, cell-based; method in brief: as §2
[6] = tested on: A-375; assay: Cytotoxicity against human A375 cells by MTT assay; type: functional, cell-based; method in brief: as §2
[7] = Acute toxicity in ip dosed C57BL/6 mouse measured up to 14 days; type: organism-based; conditions: in vivo
Method in brief: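 Healthy C57BL/6 mice (9–12 weeks, 18–22 g), fasted overnight, 10 per group (5 male, 5 female). Single i.p. dose, 1.0 to 500 mg/kg in 0.5% CMC-Na. Watched continuously for 2 h, intermittently over 24 h, then occasionally to day 14 for behaviour, deaths and delayed effects. Heart, liver and kidneys inspected at necropsy. LD50 derived graphically.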

[8] = Antitumor activity against mouse Sarcoma 180 cells xenografted in mouse assessed as tumor inhibition at 3 mg/kg, ip qd for 7 days measured every 3 days for 21 days; type: functional; conditions: Sarcoma-180, ip, route intraperitoneal
[9] = tested on: HepG2; assay: Cytotoxicity against human HepG2 cells by MTT assay; type: functional, cell-based; method in brief: as §2
[10] = tested on: A549; assay: Cytotoxicity against human A549 cells by MTT assay; type: functional, cell-based; method in brief: as §2
[11] = tested on: HT-29; assay: Cytotoxicity against human HT-29 cells by MTT assay; type: functional, cell-based; method in brief: as §2
[12] = tested on: U-251; assay: Cytotoxicity against human U251 cells by MTT assay; type: functional, cell-based; method in brief: as §2
[13] = tested on: HeLa; assay: Cytotoxicity against human HeLa cells by MTT assay; type: functional, cell-based; method in brief: as §2
[14] = tested on: Lewis lung carcinoma cell line; assay: Antitumor activity against mouse LLC cells xenografted in mouse assessed as tumor inhibition at 3 mg/kg, ip qd for 7 days measured every 3 days for 21 days; type: functional; conditions: route intraperitoneal
[15] = tested on: KB; assay: Cytotoxicity against human KB cells by MTT assay; type: functional, cell-based; method in brief: as §2
[16] = tested on: SCaBER; assay: Cytotoxicity against human SCaBER cells by MTT assay; type: functional, cell-based; method in brief: as §2
[17] = tested on: BGC-823; assay: Cytotoxicity against human BGC823 cells by MTT assay; type: functional, cell-based; method in brief: as §2
[18] = tested on: Bel-7402; assay: Cytotoxicity against human Bel7402 cells by MTT assay; type: functional, cell-based; method in brief: as §2
[19] = tested on: OS-RC-2; assay: Cytotoxicity against human OS-RC2 cells by MTT assay; type: functional, cell-based; method in brief: as §2
[20] = tested on: MCF7; assay: Cytotoxicity against human MCF7 cells by MTT assay; type: functional, cell-based; method in brief: as §2
[21] = tested on: 786-0; assay: Cytotoxicity against human 786-0 cells by MTT assay; type: functional, cell-based; method in brief: as §2
[22] = Antitumor activity against mouse Sarcoma 180 cells xenografted in mouse assessed as tumor inhibition at 20 mg/kg, ip qd for 7 days measured every 3 days for 21 days; type: functional; conditions: Sarcoma-180, ip, route intraperitoneal
[23] = tested on: Lewis lung carcinoma cell line; assay: Antitumor activity against mouse LLC cells xenografted in mouse assessed as tumor inhibition at 20 mg/kg, ip qd for 7 days measured every 3 days for 21 days; type: functional; conditions: route intraperitoneal
[24] = tested on: Lewis lung carcinoma cell line; assay: Antitumor activity against mouse LLC cells xenografted in mouse assessed as tumor inhibition at 1.2 mg/kg, ip qd for 7 days measured every 3 days for 21 days; type: functional; conditions: route intraperitoneal
[25] = tested on: CWR22R; assay: Cytotoxicity against human 22Rv1 cells by MTT assay; type: functional, cell-based; method in brief: as §2
[26] = Antitumor activity against mouse Sarcoma 180 cells xenografted in mouse assessed as tumor inhibition at 1.2 mg/kg, ip qd for 7 days measured every 3 days for 21 days; type: functional; conditions: Sarcoma-180, ip, route intraperitoneal
[27] = tested on: Lewis lung carcinoma cell line; assay: Antitumor activity against mouse LLC cells xenografted in mouse assessed as tumor inhibition at 1 mg/kg, ip qd for 7 days measured every 3 days for 21 days; type: functional; conditions: route intraperitoneal
[28] = Antitumor activity against mouse Sarcoma 180 cells xenografted in mouse assessed as tumor inhibition at 1 mg/kg, ip qd for 7 days measured every 3 days for 21 days; type: functional; conditions: Sarcoma-180, ip, route intraperitoneal

Compound	Activity [2]	IC50 [4] [nM]	IC50 [5] [nM]	IC50 [6] [nM]	LD50 at 336 h [7] [mg/kg]	IC50 [9] [nM]	IC50 [10] [nM]	IC50 [11] [nM]	IC50 [12] [nM]	IC50 [13] [nM]	IC50 [15] [nM]	IC50 [16] [nM]	IC50 [17] [nM]	IC50 [18] [nM]	IC50 [19] [nM]	IC50 [20] [nM]	IC50 [21] [nM]	IC50 [25] [nM]	further results
COc1ccc2c(c1)[nH]c1c(C)nccc12 [HARMINE]	Toxic																		inhibition in vivo at 7.5 mg/kg [1]: 33.7%; inhibition in vivo at 7.5 mg/kg [3]: 30.8%
CCn1c2cc(OCCCc3ccccc3)ccc2c2cc[n+](Cc3ccccc3)c(C)c21.[Br-]	Non-toxic	5000	17300	2400	15	7600	2300	4200	10500	2200	< 1500	16200	7600	2400	2200	2800	1500		inhibition in vivo at 3 mg/kg [8]: 53.1%; inhibition in vivo at 3 mg/kg [14]: 27.2%
CCC(CC)Oc1ccc2c3ccnc(C)c3n(CCCc3ccccc3)c2c1	Non-toxic				100	7300				70100			18300	34300		41900			inhibition in vivo at 20 mg/kg [22]: 30.1%; inhibition in vivo at 20 mg/kg [23]: 27.1%
CCC(CC)Oc1ccc2c3cc[n+](Cc4ccccc4)c(C)c3n(CCCc3ccccc3)c2c1.[Br-]	Non-toxic	< 1500	2100	< 1500	6.25	3100	2000	2000	2100	1500	< 1500	4400	2500	810	2500	1800	< 1500	< 1500	inhibition in vivo at 1.2 mg/kg [24]: 28%; inhibition in vivo at 1.2 mg/kg [26]: 41.5%
Cc1c2c(cc[n+]1Cc1ccccc1)c1ccc(OCc3ccccc3)cc1n2CC(C)C.[Br-]	Non-toxic	2400	6900	3300	5		3500	3400	< 1500		< 1500	4600			4600		< 1500	< 1500	inhibition in vivo at 1 mg/kg [27]: 23.7%; inhibition in vivo at 1 mg/kg [28]: 52.6%
